The values below come from ChEMBL document CHEMBL2331259, “Design, synthesis, biological evaluation and molecular modeling studies of 1-aryl-6-(3,4,5-trimethoxyphenyl)-3(Z)-hexen-1,5-diynes as a new class of potent antitumor agents” (Eur J Med Chem, 2013).

In assay [1] the test system is SK-HEP1. Kind of assay: Cytotoxicity against human SKHEP1 cells assessed as growth inhibition. In kind it is functional, cell-based.
The test system of assay [2] is PC-3. Kind of assay: Cytotoxicity against human PC3 cells assessed as growth inhibition. In kind it is functional, cell-based.
In assay [3] the test system is AGS. Put plainly: Cytotoxicity against human AGS cells assessed as growth inhibition. In kind it is functional, cell-based.
The nature of assay [4]: Cytotoxicity against human CE81T cells assessed as growth inhibition. Type of assay: functional, cell-based.
A short description of assay [5]: Cytotoxicity against human BT-483 cells assessed as growth inhibition. Type of assay: functional, cell-based.
Assay [6] has as its system A549. Put plainly: Cytotoxicity against human A549 cells assessed as growth inhibition. In kind it is functional, cell-based.
Assay [7] has as its system HeLa. Put plainly: Cytotoxicity against human HeLa cells assessed as growth inhibition. In kind it is functional, cell-based.
Assay [8] has as its system SAS. Put plainly: Cytotoxicity against human SAS cells assessed as growth inhibition. In kind it is functional, cell-based.
Assay [9] relates to BT-483. Put plainly: Induction of DNA damage in human BT-483 cells assessed as gamma H2AX phosphorylation at Ser139 at 1 to 10 uM after 24 hrs by Western blot analysis. In kind it is functional, cell-based. The method in brief: (§1)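 BT483 cells treated 24 h with vehicle (1% DMSO) or compound at various concentrations, PBS-washed and lysed. 50 μg protein run on 15% SDS-PAGE, transferred to PVDF, blocked overnight at 4 °C in 5% nonfat milk. Probed 2 h at room temperature with monoclonal anti-Caspase-3, anti-PARP, anti-phospho-γ-H2AX or anti-β-actin, then secondary IgG (1:5000). ECL detection. Irinotecan served as positive control.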
On the technique in general: In western blotting, separated proteins are transferred to a membrane and probed.

Assay [10] concerns BT-483. Put plainly: Induction of apoptosis in human BT-483 cells assessed as PARP cleavage at 1 uM after 24 hrs by Western blot analysis. In kind it is functional, cell-based. In short, it runs like this:
as §1

A short description of assay [11]: Cell cycle arrest in human BT-483 cells assessed as accumulation of cells at subG1 phase at 0.2 uM after 24 hrs by flow cytometric analysis. Type of assay: functional, cell-based. The method in brief: (§2)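 BT-483 cells exposed to DMSO or 0.2 μM compound for 12 and 24 h, harvested, PBS-rinsed, fixed in 80% ethanol and stored at -20 °C. DNA-fluorescence flow cytometry used for cell cycle distribution, including G2/M and sub-G1 fractions.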
For orientation: A flow cytometer gives signals particle by particle.

In assay [12] the test system is BT-483. Put plainly: Antitumor activity against human BT-483 cells xenografted in nude mouse assessed as decrease in tumor growth at 20 mg/kg/day, ip for 2 weeks measured every 3 days by caliper analysis. Type of assay: functional, organism-based. The method in brief: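 Nude mice (male, 6–8 weeks, 20–25 g, SPF) inoculated s.c. in left flank with 1×10^6 BT483 cells in 50% matrigel. Treatment began at tumor volume ~20 mm³: i.p. daily for 2 weeks versus DMSO vehicle (n = 5 vehicle, n = 6 treated). Caliper measurement every 3 days from first dose; volume = width × length × height. Mean ± SEM.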
Background: Xenograft models place foreign cells or tissue in a host animal.

The test system of assay [13] is BT-483. Put plainly: Induction of apoptosis in human BT-483 cells assessed as increase in caspase 3 activity at 1 uM after 24 hrs by Western blot analysis. Type of assay: functional, cell-based. The method in brief: as §1
For assay [14], the target named is T1, Tubulin alpha (Homo sapiens) (UniProt P0DPH7+P68366+Q71U36+P68363+Q9BQE3+Q6PEY2+A6NHL2+Q9NY65). Kind of assay: Binding affinity to Tubulin alpha/beta in human BT-483 cells assessed as microtubule depolymerization at 1 uM after 6 hrs by immunofluorescence analysis. In kind it is cell-based. The method in brief:
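BT483 cells held at 4 °C for 4 h to depolymerize microtubules, then incubated at 37 °C for 6 h in medium with DMSO or 1 μM compound. Cells fixed, immunostained with anti-tubulin antibody to view microtubule distribution; nuclei counterstained with DAPI.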

Assay [15] in a line: Cell cycle arrest in human BT-483 cells assessed as accumulation of cells at G2/M phase at 0.2 uM after 12 hrs by flow cytometric analysis. Type of assay: functional, cell-based. In short, it runs like this: as §2
The subject of assay [16] is BT-483. Put plainly: Induction of DNA damage in human BT-483 cells assessed as gamma H2AX phosphorylation at Ser139 at 1 uM after 24 hrs by Western blot analysis. Type of assay: functional, cell-based. In short, it runs like this:
as §1

Assay [17] concerns the target T1, Tubulin alpha (Homo sapiens). Kind of assay: Binding affinity to Tubulin alpha/beta in human BT-483 cells assessed as microtubule depolymerization at 3.6 uM after 6 hrs by immunofluorescence analysis. Type of assay: cell-based.

The source made the active and inactive calls. The rule behind the calls is not given here.

Turning to `COc1cc(C#C/C=C\C#Cc2ccccc2N)cc(OC)c1OC`, the IC50 in assay [1] came out at 0.2 µM; in assay [2] it was 0.73 µM; in [3] it was 0.98 µM; in assay [4], 8.98 µM; in [5], 1.98 µM; in [6], 0.57 µM. Further, the IC50 in assay [7] came out at 0.64 µM; in assay [8], 4.53 µM.

For the compound `COc1cc(C#C/C=C\C#Cc2ccccc2C#N)cc(OC)c1OC`, the half-inhibitory concentration (IC50) came out at 1.2 µM in assay [1]; 8.68 µM in assay [2]; 4.56 µM in assay [3]; 6.39 µM in assay [4]; 10.5 µM in assay [5]; 0.79 µM in [6]. Moreover, the IC50 in assay [7] was determined as 1.07 µM; in assay [8], 10.6 µM.

In the case of `COc1ccc(C#C/C=C\C#Cc2cc(OC)c(OC)c(OC)c2)c(OC)c1`, the IC50 was found to be 14.4 µM in assay [1], 22.9 µM in [2], 17.4 µM in [4] and 12.8 µM in [7].

Take `COc1cc(C#C/C=C\C#Cc2ccccc2[N+](=O)[O-])cc(OC)c1OC`: the IC50 came out at 1.34 µM in [1]; 4.56 µM in assay [2]; 4.66 µM in assay [3]; 6.91 µM in assay [4]; 4.24 µM in assay [5]; 5.71 µM in assay [6]. In addition, the IC50 in [7] came to 1.89 µM; in assay [8], 1.37 µM.

For the compound `COc1ccc(C#C/C=C\C#Cc2cc(OC)c(OC)c(OC)c2)c(N)c1`, the IC50 in [1] came out at 5.23 µM; in assay [2] it was 11.7 µM; in assay [3], 5.75 µM; in [4], 30 µM; in assay [5], 9.56 µM; in [6], 6.42 µM. The IC50 amounted to 5 µM in assay [7] and 12.3 µM in [8].

As for `COc1cc(C#C/C=C\C#Cc2cc(C(F)(F)F)ccc2N)cc(OC)c1OC`, the IC50 in assay [1] turned out to be 28.3 µM; in [4] it was 21 µM; in [5] it was 21.2 µM; in [6] it was 12.4 µM; in assay [7] it was 24.8 µM; in assay [8], 15.8 µM.

In the case of `COc1cc(C#C/C=C\C#Cc2ccccn2)cc(OC)c1OC`, the outcome in assay [9], in assay [10], in assay [11], in [12], in assay [13] and in assay [14] was Active. Also, the outcome in [15] was Active. In addition, the IC50 worked out at 0.43 µM in [1]; 0.51 µM in assay [2]; 0.13 µM in assay [3]; 6.87 µM in assay [4]; 0.86 µM in assay [5]; 3.99 µM in assay [6]. The IC50 was determined as 0.39 µM in assay [7] and 1.16 µM in assay [8].

Regarding `CCc1c2c(nc3ccc(OC(=O)N4CCC(N5CCCCC5)CC4)cc13)-c1cc3c(c(=O)n1C2)COC(=O)[C@]3(O)CC`, the outcome in [16] was Active.

As to `COc1ccc(C#C/C=C\C#Cc2cc(OC)c(OC)c(OC)c2)c([N+](=O)[O-])c1`, the IC50 was determined as 4.28 µM in [1]; 3.79 µM in assay [2]; 2.78 µM in assay [3]; 6.32 µM in assay [4]; 4.53 µM in assay [5]; 5.95 µM in assay [6]. Moreover, the IC50 in [7] turned out to be 2.26 µM; in assay [8] it was 0.65 µM.

In the case of `COc1cc2c(c(OC)c1OC)-c1ccc(OC)c(=O)cc1[C@@H](NC(C)=O)CC2` [COLCHICINE], the IC50 in assay [1] was 0.78 µM; in assay [2] it was 0.06 µM; in assay [3] it was 0.05 µM; in assay [4], 1.78 µM; in assay [5] it was 1.45 µM; in [6], 0.07 µM. Further, the figures for the IC50 in assay [7] and in [8] were 0.66 µM and 3.5 µM, respectively.

In the case of `COc1ccccc1C#C/C=C\C#Cc1cc(OC)c(OC)c(OC)c1`, the IC50 in [1] was 0.34 µM; in assay [2] it was 0.62 µM; in [3], 0.78 µM; in assay [4], 6.95 µM; in [5] it was 1.23 µM; in assay [6], 0.52 µM. For the same compound, the IC50 in assay [7] was 0.57 µM; in assay [8], 9.88 µM.

`Nc1ccccc1C#C/C=C\C#Cc1ccccc1C(F)(F)F`: the IC50 in [1] was 6.68 µM; in assay [2], 8.26 µM; in assay [3], 8.24 µM; in [4], 2.91 µM; in assay [5], 8.56 µM; in [6], 6.57 µM. The values for the IC50 in [7] and in assay [8] were 5.49 µM and 5.83 µM, respectively. The outcome in [17] was Active.

On to `COc1cc(C#C/C=C\C#Cc2ccccc2SC)cc(OC)c1OC`, for which the 50% inhibitory concentration (IC50) came out at 13.3 µM in assay [1]; 17.4 µM in assay [2]; 9.53 µM in assay [3]; 13.9 µM in assay [4]; 15.2 µM in [5]; 11.7 µM in assay [6]. The values for the IC50 in assay [7] and in [8] were 15.9 µM and 12.8 µM, respectively.

What is called IC50 is the concentration at which inhibition is half-maximal.
